# Where “and” joins values, the source holds several entries; their conditions need not be identical. Identical values can stand only once.
# System: HEK-293T
# Test: Multiplex assay against HEK293T
# Format: toxicity, cell-based
# Settings: human, number of replicates 2
# Method in brief: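 Live cells were stained at seeding with Hoechst33342, BioTracker Green Microtubule Cytoskeleton Dye, MitoTracker Red and Annexin V Alexa Fluor 680. Following compound addition, they were imaged on a CQ1 microscope at 37°C and 5% CO2 and gated by CellPathfinder machine learning into Hoechst high-intensity objects or normal cells, with normal cells split into healthy, pyknosed or fragmented nuclei and pyknosed cells into mitotic or apoptotic. Tubulin, mitochondrial-mass and membrane-permeability phenotypes are per cents of healthy-nucleus cells.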
# [1] = 12 h, 1 µM, compound concentration 1 uM
# [2] = 12 h, 10 µM, compound concentration 10 uM
# [3] = 24 h, 1 µM, compound concentration 1 uM
# [4] = 24 h, 10 µM, compound concentration 10 uM
# [5] = 48 h, 1 µM, compound concentration 1 uM
# [6] = 48 h, 10 µM, compound concentration 10 uM
structure (smiles),measurement,setting,value
CCN1CCN(Cc2ccc(C(=O)Nc3ccc(C)c(Oc4ccc5c(c4)CC(=O)N5)c3)cc2C(F)(F)F)CC1.Cl.Cl,Population Apoptotic (%),[1],43% and 61%
same,Population Fragmented Nuclei (%),[1],3% and 7%
same,Population Healthy Nuclei (%),[1],83% and 79%
same,Population Hoechst High Intensity Objects (%),[1],6% and 8%
same,Population Membrane Permeable-Phenotype (%),[1],2%
same,Population Mitochondria Different-Phenotype (%),[1],24% and 20%
same,Population Mitotic Cells (%),[1],56% and 38%
same,Population Normal (%),[1],93% and 91%
same,Population Pyknosed Nuclei (%),[1],12% and 13%
same,Population Tubulin-Different-Phenotype (%),[1],64% and 61%
same,Total Cell Count,[1],609 and 592
same,Population Apoptotic (%),[2],68% and 69%
same,Population Fragmented Nuclei (%),[2],6% and 5%
same,Population Healthy Nuclei (%),[2],80% and 81%
same,Population Hoechst High Intensity Objects (%),[2],12% and 10%
same,Population Membrane Permeable-Phenotype (%),[2],6% and 2%
same,Population Mitochondria Different-Phenotype (%),[2],30% and 42%
same,Population Mitotic Cells (%),[2],31% and 30%
same,Population Normal (%),[2],87% and 89%
same,Population Pyknosed Nuclei (%),[2],13% and 12%
same,Population Tubulin-Different-Phenotype (%),[2],96% and 95%
same,Total Cell Count,[2],598 and 606
same,Population Apoptotic (%),[3],40% and 52%
same,Population Fragmented Nuclei (%),[3],4% and 3%
same,Population Healthy Nuclei (%),[3],88% and 89%
same,Population Hoechst High Intensity Objects (%),[3],7% and 8%
same,Population Membrane Permeable-Phenotype (%),[3],2%
same,Population Mitochondria Different-Phenotype (%),[3],9%
same,Population Mitotic Cells (%),[3],59% and 47%
same,Population Normal (%),[3],92% and 91%
same,Population Pyknosed Nuclei (%),[3],7% and 6%
same,Population Tubulin-Different-Phenotype (%),[3],45% and 47%
same,Total Cell Count,[3],907 and 801
same,Population Apoptotic (%),[4],58% and 78%
same,Population Fragmented Nuclei (%),[4],7% and 5%
same,Population Healthy Nuclei (%),[4],78% and 81%
same,Population Hoechst High Intensity Objects (%),[4],15%
same,Population Membrane Permeable-Phenotype (%),[4],4% and 2%
same,Population Mitochondria Different-Phenotype (%),[4],40% and 44%
same,Population Mitotic Cells (%),[4],41% and 21%
same,Population Normal (%),[4],84%
same,Population Pyknosed Nuclei (%),[4],14% and 12%
same,Population Tubulin-Different-Phenotype (%),[4],97% and 95%
same,Total Cell Count,[4],517 and 556
same,Population Apoptotic (%),[5],12% and 23%
same,Population Fragmented Nuclei (%),[5],10% and 6%
same,Population Healthy Nuclei (%),[5],85% and 87%
same,Population Hoechst High Intensity Objects (%),[5],9% and 8%
same,Population Membrane Permeable-Phenotype (%),[5],5% and 3%
same,Population Mitochondria Different-Phenotype (%),[5],0% and 1%
same,Population Mitotic Cells (%),[5],87% and 76%
same,Population Normal (%),[5],90% and 91%
same,Population Pyknosed Nuclei (%),[5],4% and 5%
same,Population Tubulin-Different-Phenotype (%),[5],22% and 28%
same,Total Cell Count,[5],2293 and 1602
same,Population Apoptotic (%),[6],75%
same,Population Fragmented Nuclei (%),[6],10% and 14%
same,Population Healthy Nuclei (%),[6],76% and 73%
same,Population Hoechst High Intensity Objects (%),[6],14% and 17%
same,Population Membrane Permeable-Phenotype (%),[6],13% and 5%
same,Population Mitochondria Different-Phenotype (%),[6],12% and 13%
same,Population Mitotic Cells (%),[6],25%
same,Population Normal (%),[6],85% and 82%
same,Population Pyknosed Nuclei (%),[6],12%
same,Population Tubulin-Different-Phenotype (%),[6],94% and 93%
same,Total Cell Count,[6],709 and 749
Br.Cc1cccc(C2CN(C)CCc3c2cc(O)c(O)c3Cl)c1 (configuration not stated),Population Apoptotic (%),[1],15% and 42%
same,Population Fragmented Nuclei (%),[1],4% and 3%
same,Population Healthy Nuclei (%),[1],87% and 86%
same,Population Hoechst High Intensity Objects (%),[1],9% and 4%
same,Population Membrane Permeable-Phenotype (%),[1],3% and 2%
same,Population Mitochondria Different-Phenotype (%),[1],11% and 15%
same,Population Mitotic Cells (%),[1],84% and 57%
same,Population Normal (%),[1],90% and 95%
same,Population Pyknosed Nuclei (%),[1],8% and 10%
same,Population Tubulin-Different-Phenotype (%),[1],50%
same,Total Cell Count,[1],707 and 682
same,Population Apoptotic (%),[2],52% and 53%
same,Population Fragmented Nuclei (%),[2],3% and 4%
same,Population Healthy Nuclei (%),[2],88% and 81%
same,Population Hoechst High Intensity Objects (%),[2],8% and 7%
same,Population Membrane Permeable-Phenotype (%),[2],1% and 2%
same,Population Mitochondria Different-Phenotype (%),[2],27% and 22%
same,Population Mitotic Cells (%),[2],47% and 46%
same,Population Normal (%),[2],91% and 92%
same,Population Pyknosed Nuclei (%),[2],7% and 14%
same,Population Tubulin-Different-Phenotype (%),[2],63% and 57%
same,Total Cell Count,[2],523 and 513
same,Population Apoptotic (%),[3],36% and 32%
same,Population Fragmented Nuclei (%),[3],5%
same,Population Healthy Nuclei (%),[3],89%
same,Population Hoechst High Intensity Objects (%),[3],7% and 8%
same,Population Membrane Permeable-Phenotype (%),[3],3% and 1%
same,Population Mitochondria Different-Phenotype (%),[3],3% and 5%
same,Population Mitotic Cells (%),[3],63% and 68%
same,Population Normal (%),[3],92% and 91%
same,Population Pyknosed Nuclei (%),[3],4% and 5%
same,Population Tubulin-Different-Phenotype (%),[3],28% and 35%
same,Total Cell Count,[3],1088 and 1072
same,Population Apoptotic (%),[4],26% and 51%
same,Population Fragmented Nuclei (%),[4],7% and 5%
same,Population Healthy Nuclei (%),[4],87% and 89%
same,Population Hoechst High Intensity Objects (%),[4],7%
same,Population Membrane Permeable-Phenotype (%),[4],2% and 3%
same,Population Mitochondria Different-Phenotype (%),[4],11% and 10%
same,Population Mitotic Cells (%),[4],73% and 48%
same,Population Normal (%),[4],92%
same,Population Pyknosed Nuclei (%),[4],4% and 5%
same,Population Tubulin-Different-Phenotype (%),[4],53% and 49%
same,Total Cell Count,[4],768 and 746
same,Population Apoptotic (%),[5],7% and 15%
same,Population Fragmented Nuclei (%),[5],16% and 12%
same,Population Healthy Nuclei (%),[5],80% and 84%
same,Population Hoechst High Intensity Objects (%),[5],12% and 10%
same,Population Membrane Permeable-Phenotype (%),[5],6% and 4%
same,Population Mitochondria Different-Phenotype (%),[5],0% and 1%
same,Population Mitotic Cells (%),[5],92% and 84%
same,Population Normal (%),[5],87% and 89%
same,Population Pyknosed Nuclei (%),[5],2% and 3%
same,Population Tubulin-Different-Phenotype (%),[5],15% and 19%
same,Total Cell Count,[5],2930 and 2368
same,Population Apoptotic (%),[6],10% and 21%
same,Population Fragmented Nuclei (%),[6],12%
same,Population Healthy Nuclei (%),[6],84%
same,Population Hoechst High Intensity Objects (%),[6],11%
same,Population Membrane Permeable-Phenotype (%),[6],9% and 6%
same,Population Mitochondria Different-Phenotype (%),[6],0% and 1%
same,Population Mitotic Cells (%),[6],89% and 78%
same,Population Normal (%),[6],88%
same,Population Pyknosed Nuclei (%),[6],2%
same,Population Tubulin-Different-Phenotype (%),[6],22% and 26%
same,Total Cell Count,[6],1797 and 1636

# Source: ChEMBL document CHEMBL5303300, “EUbOPEN Chemogenomics Library - Multiplex” (2023)
